Measurements published in ChEMBL document CHEMBL1155871, “Synthesis and evaluation of pyrazolo[3,4-b]pyridines and its structural analogues as TNF-alpha and IL-6 inhibitors” (Bioorg Med Chem, 2008).
In brackets after ≈: the same amount, converted by molar mass.

Tests used:
THP-1 [1] = experiment: Antiinflammatory activity in human THP1 cells assessed as inhibition of LPS-induced TNFalpha at 10 uM by ELISA; format: functional
How it was run: (§1)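 THP-1 cells grown in RPMI 1640 with 10% FBS, penicillin and streptomycin, then differentiated with PMA. After plating, cells took test compound or vehicle (0.5% DMSO) for 30 min at 37 °C. LPS (E. coli 0127:B8) was then added and plates were kept 24 h at 37 °C, 5% CO2. Supernatant TNF-α and IL-6 measured by ELISA. Percent inhibition was taken against control, and IC50 by nonlinear regression.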

THP-1 [2] = experiment: Antiinflammatory activity in human THP1 cells assessed as inhibition of IL6 at 10 uM by ELISA; format: functional; how it was run: as §1
THP-1 [3] = experiment: Cytotoxicity against human THP1 cells at 10 uM; format: functional
How it was run: (§2)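 PMA-differentiated THP-1 cells in RPMI 1640 with 10% FBS were pretreated 30 min at 37 °C with compound or vehicle (0.5% DMSO). They were then stimulated with LPS for 24 h at 37 °C, 5% CO2. Viability was scored with CCK-8 in the same wells as the cytokine assay.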

Trypanosoma cruzi = experiment: Antichagasic activity against Trypanosoma cruzi; format: functional, organism-based
Phosphodiesterase 4 = Phosphodiesterase 4 (Homo sapiens, UniProt P27815+Q08499+Q07343+Q08493); experiment: Inhibition of PDE4 in human U937 cells by cAMP SPA enzyme assay; format: cell-based; details: u-937
PBMC = experiment: Antiinflammatory activity in […] PBMC assessed as inhibition of LPS-induced TNFalpha by ELISA; format: functional, cell-based; details: Homo sapiens
THP-1 [4] = experiment: Antiinflammatory activity in human THP1 cells assessed as inhibition of LPS-induced TNFalpha by ELISA; format: functional, cell-based; how it was run: as §1
THP-1 [5] = experiment: Antiinflammatory activity in human THP1 cells assessed as inhibition of LPS-induced IL6 by ELISA; format: functional, cell-based; how it was run: as §1
THP-1 [6] = experiment: Cytotoxicity against human THP1 cells; format: functional, cell-based; how it was run: as §2
THP-1 [7] = experiment: Antiinflammatory activity in human THP1 cells assessed as inhibition of LPS-induced TNFalpha at 1 uM by ELISA; format: functional; how it was run: as §1
THP-1 [8] = experiment: Antiinflammatory activity in human THP1 cells assessed as inhibition of LPS-induced IL6 at 1 uM by ELISA; format: functional; how it was run: as §1
THP-1 [9] = experiment: Cytotoxicity against human THP1 cells at 1 uM; format: functional; how it was run: as §2
THP-1 [10] = experiment: Antiinflammatory activity in human THP1 cells assessed as inhibition of LPS-induced TNFalpha at 30 uM by ELISA; format: functional; how it was run: as §1
[11] = target: Mitogen-activated protein kinase 14 (Homo sapiens, UniProt Q16539); experiment: Inhibition of p38alpha MAPK
Chain of Mitogen-activated protein kinase 14 (Q16539 whole entry): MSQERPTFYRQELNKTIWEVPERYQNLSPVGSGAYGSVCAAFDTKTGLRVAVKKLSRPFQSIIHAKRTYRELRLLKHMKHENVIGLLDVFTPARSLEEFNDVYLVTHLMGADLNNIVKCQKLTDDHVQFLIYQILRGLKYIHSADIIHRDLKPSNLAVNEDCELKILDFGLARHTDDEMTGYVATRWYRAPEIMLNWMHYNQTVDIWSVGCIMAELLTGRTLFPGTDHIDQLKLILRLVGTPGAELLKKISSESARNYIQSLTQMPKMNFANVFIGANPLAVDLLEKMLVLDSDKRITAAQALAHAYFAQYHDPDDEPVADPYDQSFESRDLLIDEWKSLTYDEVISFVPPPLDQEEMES

Mus musculus = experiment: Inhibition of LPS-induced TNFalpha release in mouse at 20 mg/kg, po; format: functional
Escherichia coli = experiment: Antimicrobial activity against Escherichia coli; format: functional, organism-based
Candida albicans = experiment: Antimicrobial activity against Candida albicans; format: functional, organism-based
[12] = target: Cyclin-dependent kinase 1/cyclin B1 (Homo sapiens, UniProt P06493); experiment: Inhibition of CDK1/cyclinB; format: protein-complex assay
Chain of Cyclin-dependent kinase 1/cyclin B1 (P06493 whole entry): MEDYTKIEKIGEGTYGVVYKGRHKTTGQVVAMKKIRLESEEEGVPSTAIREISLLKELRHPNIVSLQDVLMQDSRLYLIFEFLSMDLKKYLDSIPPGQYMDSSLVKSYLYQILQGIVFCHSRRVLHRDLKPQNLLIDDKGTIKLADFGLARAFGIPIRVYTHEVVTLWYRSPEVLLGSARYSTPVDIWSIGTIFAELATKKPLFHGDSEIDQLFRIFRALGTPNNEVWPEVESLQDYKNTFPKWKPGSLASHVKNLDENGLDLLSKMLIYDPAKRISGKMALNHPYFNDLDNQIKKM
Chain of Cyclin-dependent kinase 1/cyclin B1 (P14635 whole entry, further chain): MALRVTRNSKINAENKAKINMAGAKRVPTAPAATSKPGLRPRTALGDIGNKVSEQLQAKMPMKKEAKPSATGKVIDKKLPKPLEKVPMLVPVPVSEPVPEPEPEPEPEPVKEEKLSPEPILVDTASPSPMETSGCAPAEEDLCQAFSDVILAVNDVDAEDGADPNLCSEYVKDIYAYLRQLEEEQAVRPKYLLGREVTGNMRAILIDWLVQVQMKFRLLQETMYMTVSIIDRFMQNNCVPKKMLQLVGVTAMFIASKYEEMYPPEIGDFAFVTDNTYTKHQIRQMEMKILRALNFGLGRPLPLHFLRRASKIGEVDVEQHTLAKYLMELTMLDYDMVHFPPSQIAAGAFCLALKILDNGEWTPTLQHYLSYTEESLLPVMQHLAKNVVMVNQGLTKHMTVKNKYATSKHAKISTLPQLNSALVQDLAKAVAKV

CCn1ncc2cc(CCCO)cnc21
inhibition at 10 µM (THP-1 [1]): 0% | inhibition at 10 µM (THP-1 [2]): 45% | inhibition at 10 µM (THP-1 [3]): 8%

Cc1ccc(-c2cc3ncc(C(=O)c4cc(C)ccc4O)cn3n2)cc1
inhibition at 10 µM (THP-1 [1]): 0% | inhibition at 10 µM (THP-1 [2]): 9% | inhibition at 10 µM (THP-1 [3]): 5%

Cc1ccc(O)c(C(=O)c2cnc3onc(-c4ccccc4)c3c2)c1
inhibition at 10 µM (THP-1 [1]): 0% | inhibition at 10 µM (THP-1 [2]): 63% | inhibition at 10 µM (THP-1 [3]): 25%

Cc1ccc(O)c(C(=O)c2cnc3nc4ccccc4n3c2)c1
inhibition at 10 µM (THP-1 [1]): 5% | inhibition at 10 µM (THP-1 [2]): 32% | inhibition at 10 µM (THP-1 [3]): 37%

Cc1nn(-c2ccccc2)c2nc(-c3ccccc3)cc(C(=O)N/N=C/c3ccc(O)cc3)c12
IC50 (Trypanosoma cruzi): 1.9 µg/mL (≈ 4.25 µM)

CCn1ncc2c(-c3cncc(C)c3)c(/C=C/C(=O)O)cnc21
IC50 (Phosphodiesterase 4): > 1000 nM | IC50 (PBMC): 15.7 nM

Cc1ccc(O)c(C(=O)c2cnc3[nH]c(=O)[nH]c(=O)c3c2)c1
inhibition at 10 µM (THP-1 [1]): 6% | inhibition at 10 µM (THP-1 [2]): 39% | inhibition at 10 µM (THP-1 [3]): 0%

CCO[C@@H](C1=CC2C(c3ccc(O)cc3)=NN(c3ccccc3)C2N=C1)[C@H](O)[C@@H](O)CO (some centres not stated)
inhibition at 10 µM (THP-1 [1]): 0% | inhibition at 10 µM (THP-1 [2]): 40% | inhibition at 10 µM (THP-1 [3]): 5%

C[C@@H]1C[C@H]2[C@@H]3CCC4=CC(=O)C=C[C@]4(C)[C@@]3(F)[C@@H](O)C[C@]2(C)[C@@]1(O)C(=O)CO [DEXAMETHASONE]
IC50 (THP-1 [4]): 50 nM | IC50 (THP-1 [5]): 7 nM | IC50 (THP-1 [6]): > 100000 nM | inhibition at 1 µM (THP-1 [7]): 72% | inhibition at 1 µM (THP-1 [8]): 94% | inhibition at 1 µM (THP-1 [9]): 0%

COC[C@H](O)[C@@H](OC)[C@@H](OC)c1cnc2cc(-c3ccc(C)cc3)nn2c1
inhibition at 10 µM (THP-1 [1]): 18% | inhibition at 30 µM (THP-1 [10]): 30% | inhibition at 10 µM (THP-1 [2]): 34% | inhibition at 10 µM (THP-1 [3]): 3%

Cc1ccc(O)c(C(=O)c2cnc3c(c2)c(C)nn3C)c1
inhibition at 10 µM (THP-1 [1]): 0% | inhibition at 10 µM (THP-1 [2]): 60% | inhibition at 10 µM (THP-1 [3]): 41%

COc1ccc(-c2nn(-c3ccccc3)c3ncc(C(=O)c4cc(C)ccc4O)cc23)cc1
inhibition at 10 µM (THP-1 [1]): 0% | inhibition at 10 µM (THP-1 [2]): 49% | inhibition at 10 µM (THP-1 [3]): 27%

O=c1[nH]c(=O)c2cc(CCCO)cnc2[nH]1
inhibition at 10 µM (THP-1 [1]): 0% | inhibition at 10 µM (THP-1 [2]): 37% | inhibition at 10 µM (THP-1 [3]): 12%

Cc1cc(C)c(O)c(C(=O)c2cnc3c(c2)c(C)nn3-c2ccccc2)c1
inhibition at 10 µM (THP-1 [1]): 0% | inhibition at 10 µM (THP-1 [2]): 44% | inhibition at 10 µM (THP-1 [3]): 14%

COc1ccc(C(=O)NN2CCOCC2)cc1-c1n[nH]c2nc(Nc3ccc(F)cc3F)ccc12
IC50 [11]: 0.7 nM | inhibition in vivo at 20 mg/kg (Mus musculus): 97%

CCn1ncc2cc(CCCOC(C)=O)cnc21
inhibition at 10 µM (THP-1 [1]): 0% | inhibition at 10 µM (THP-1 [2]): 16% | inhibition at 10 µM (THP-1 [3]): 13%

Cc1nn(C)c2ncc(CCCO)cc12
inhibition at 10 µM (THP-1 [1]): 6% | inhibition at 10 µM (THP-1 [2]): 27% | inhibition at 10 µM (THP-1 [3]): 7%

COc1ccc(-c2nn(-c3ccccc3)c3ncc(CCCO)cc23)cc1
inhibition at 10 µM (THP-1 [1]): 12% | inhibition at 10 µM (THP-1 [2]): 36% | inhibition at 10 µM (THP-1 [3]): 10%

CCO[C@@H](C1=CC2C(C)=NN(c3ccccc3)C2N=C1)[C@H](OC)[C@@H](O)COC (some centres not stated)
inhibition at 10 µM (THP-1 [1]): 19% | inhibition at 30 µM (THP-1 [10]): 30% | inhibition at 10 µM (THP-1 [2]): 44% | inhibition at 10 µM (THP-1 [3]): 4%

COc1cc(-c2cc(-c3ccc(Cl)c(Cl)c3)nc3[nH]nc(C)c23)cc(OC)c1OC
IC50 (Escherichia coli): 22000 nM | IC50 (Candida albicans): 18000 nM

Cc1nn(-c2ccccc2)c2ncc(CCCO)cc12
inhibition at 10 µM (THP-1 [1]): 8% | inhibition at 10 µM (THP-1 [2]): 19% | inhibition at 10 µM (THP-1 [3]): 16%

OCCCc1cnc2ncnn2c1
inhibition at 10 µM (THP-1 [1]): 4% | inhibition at 10 µM (THP-1 [2]): 43% | inhibition at 10 µM (THP-1 [3]): 0%

CCNCc1cncc(-c2cnc3c(c2)C(c2nc4cc(F)ccc4[nH]2)N=N3)c1 (configuration not stated)
IC50 [12]: 0.7 nM

COC[C@H](O)[C@@H](OC)[C@@H](OC)C1=CC2C(C)=NN(C)C2N=C1 (some centres not stated)
inhibition at 10 µM (THP-1 [1]): 20% | inhibition at 30 µM (THP-1 [10]): 30% | inhibition at 10 µM (THP-1 [2]): 35% | inhibition at 10 µM (THP-1 [3]): 5%

CCO[C@@H](C1=CC2C(C)=NN(c3ccccc3)C2N=C1)[C@H](O)[C@@H](O)CO (some centres not stated)
inhibition at 10 µM (THP-1 [1]): 3% | inhibition at 10 µM (THP-1 [2]): 44% | inhibition at 10 µM (THP-1 [3]): 9%

Cc1ccc(O)c(C(=O)c2cnc3onc(C)c3c2)c1
IC50 (THP-1 [4]): > 100000 nM | IC50 (THP-1 [5]): 160 nM | IC50 (THP-1 [6]): > 100000 nM | inhibition at 10 µM (THP-1 [1]): 5% | inhibition at 10 µM (THP-1 [2]): 58% | inhibition at 10 µM (THP-1 [3]): 16%

CC(=O)OCCCc1cnc2ccnn2c1
inhibition at 10 µM (THP-1 [1]): 13% | inhibition at 10 µM (THP-1 [2]): 66% | inhibition at 10 µM (THP-1 [3]): 0%

OCCCc1cnc2nc3ccccc3n2c1
inhibition at 10 µM (THP-1 [1]): 0% | inhibition at 10 µM (THP-1 [2]): 18% | inhibition at 10 µM (THP-1 [3]): 9%

CCO[C@@H](C1=CC2C(C)=NN(c3ccccc3)C2N=C1)[C@H](O)[C@@H](O)COC (some centres not stated)
inhibition at 10 µM (THP-1 [1]): 2% | inhibition at 10 µM (THP-1 [2]): 43% | inhibition at 10 µM (THP-1 [3]): 8%

Cc1ccc(-c2cc3ncc(CCCO)cn3n2)cc1
inhibition at 10 µM (THP-1 [1]): 0% | inhibition at 10 µM (THP-1 [2]): 0% | inhibition at 10 µM (THP-1 [3]): 9%

CC(=O)OCCCc1cnc2ncnn2c1
inhibition at 10 µM (THP-1 [1]): 7% | inhibition at 10 µM (THP-1 [2]): 45% | inhibition at 10 µM (THP-1 [3]): 0%

CCO[C@@H](C1=CC2C(c3ccc(OC)cc3)=NN(c3ccccc3)C2N=C1)[C@H](OC)[C@@H](O)COC (some centres not stated)
inhibition at 10 µM (THP-1 [1]): 15% | inhibition at 30 µM (THP-1 [10]): 30% | inhibition at 10 µM (THP-1 [2]): 35% | inhibition at 10 µM (THP-1 [3]): 6%

CCn1ncc2c(-c3cncc(Br)c3)c(C#N)c(C)nc21
IC50 (Phosphodiesterase 4): > 1000 nM | IC50 (PBMC): 27 nM

Cc1ccc(O)c(C(=O)c2cnc3c(c2)c(C)nn3-c2ccccc2)c1
inhibition at 10 µM (THP-1 [1]): 0% | inhibition at 10 µM (THP-1 [2]): 54% | inhibition at 10 µM (THP-1 [3]): 39%

Cc1nn(C)c2ncc(C(=O)c3cc(F)ccc3O)cc12
inhibition at 10 µM (THP-1 [1]): 0% | inhibition at 10 µM (THP-1 [2]): 34% | inhibition at 10 µM (THP-1 [3]): 19%
